Data from PMC6712212 (Drug Design, Development and Therapy, 2019).

Test system: NSCLC-H292 cells
Assay: Flow cytometry cell cycle analysis
Assay type: cell-based, human
Method in brief: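 Cells were grown in six-well plates and treated 48 hrs, then harvested and centrifuged 5 mins. They were resuspended in precooled PBS, centrifuged again, and fixed in 70% ethanol overnight at 4°C. After a PBS rinse, cells were stained with propidium iodide. Red fluorescence of 1×10^5 cells was measured by flow cytometry with 488 nm excitation.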

O[C@@H](CS)[C@@H](O)CS [DTT]
Cell cycle effect (in words): cells were blocked in G0/G1phase
